Activity calls are given as the source filed them. The rule behind the calls is not given here.
Experiments:
Format in all cases: cell-based
Details in all cases: NIH3T3
[1] = molecular target: T1, Syndecan-4 (Mus musculus) (UniProt O35988); test: Binding affinity to syndecan 4 in mouse NIH/3T3 cells assessed as stimulation of beta 1 integrin-mediated cell adhesion at 50 ug/ml […] by microscopic analysis
T1 sequence (whole entry): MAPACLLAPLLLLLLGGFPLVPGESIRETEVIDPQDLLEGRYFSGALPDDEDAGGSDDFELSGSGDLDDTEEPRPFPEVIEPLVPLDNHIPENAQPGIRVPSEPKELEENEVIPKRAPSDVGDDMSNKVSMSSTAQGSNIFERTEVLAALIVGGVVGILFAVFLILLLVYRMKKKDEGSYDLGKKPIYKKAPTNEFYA
In short: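 Wells coated with fibronectin at 37 °C, blocked with BSA. NIH-3T3 cell suspension plus peptide (50 µg/ml) or PBS control incubated 1 h at 37 °C. Non-adhered cells washed off; attached cells counted by microscope in 4 independent fields. Mean ± S.E. of triplicate measurements.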

[2] = molecular target: T1, Syndecan-4 (Mus musculus); test: Binding affinity to syndecan 4 in mouse NIH/3T3 cells assessed as increase in cell proliferation at 25 to 50 ug/ml after 2 days by MTT assay relative to TNIIIA2 peptide
In short: (§1)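 NIH-3T3 cells with peptide at 25 and 50 µg/ml on fibronectin-coated, BSA-blocked wells, 2 days at 37 °C. MTT (0.5 mg/ml in phenol-red-free RPMI-1640) added for a further 3 h. Dye solubilized in acidic isopropanol (0.04 M HCl), absorbance read at 570 nm minus 650 nm background.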

[3] = molecular target: T1, Syndecan-4 (Mus musculus); test: Binding affinity to syndecan 4 in mouse NIH/3T3 cells assessed as stimulation of beta 1 integrin-mediated cell spreading at 50 ug/ml […] by microscopic analysis
In short: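 Fibronectin-coated, BSA-blocked wells; NIH-3T3 cells incubated with peptide (50 µg/ml) or PBS control for 1 h at 37 °C, then washed. Spread cells counted under a microscope in 4 independent fields; mean ± S.E. of triplicates.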

[4] = molecular target: T1, Syndecan-4 (Mus musculus); test: Binding affinity to syndecan 4 in mouse NIH/3T3 cells assessed as induction of cell proliferation at 25 to 50 ug/ml after 2 days by MTT assay; in short: as §1

Substance	Activity [1]	fold change (FC) [2]	Activity [3]	Activity [4]
H-ASTDLPGLKAATHYTITIRGVKC-OH	inactive	2	inactive	
H-RSTDLPGLAAATHYTITIRGVKC-OH	inactive	2	inactive	
H-RSTDLPGLKAATHYAITIRGVKC-OH	Active			
H-RSTDLPGLKAATHYTATIRGVKC-OH	Active		inactive	inactive
H-RSTDLPGLKAATHYTITARGVKC-OH	Active		inactive	inactive

Other lines, results leading:

Activity [1]	fold change (FC) [2]	Activity [3]	Activity [4]	Substance
Active		inactive		H-RSTDLPGLKAATHATITIRGVKC-OH
Active				H-RSTDLPGLKAATHYTIAIRGVKC-OH
inactive		inactive	Active	H-RSTDLPGLKAATHYTITIAGVKC-OH
Active		Active	Active	H-RSTDLPGLKAATHYTITIRGVKC-OH

Reference: ChEMBL document CHEMBL2062368, “The cell adhesion and proliferation activities of a peptide derived from human tenascin-C are dependent on two Ile residues” (Bioorg Med Chem, 2012)
